Measured values published in ChEMBL document CHEMBL1156122, “Protein tyrosine phosphatase 1B inhibitors isolated from Morus bombycis” (Bioorg Med Chem Lett, 2009).

Experiments:
[1] = substrate: CC(C)=CCC/C(C)=C/Cc1c(O)cc(O)cc1-c1cc2ccc(O)cc2o1; test: (§1) Activity at human recombinant PTP1B
How it was run: (§2)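 Recombinant human PTP1B (0.1 μg) incubated with 2 mM p-NPP in 50 mM citrate pH 6.0, 0.1 M NaCl, 1 mM EDTA, 1 mM DTT, with or without inhibitor. Incubation 37 °C for 30 min, stopped with 10 M NaOH. p-Nitrophenol read by absorbance at 405 nm, corrected for nonenzymatic p-NPP hydrolysis without enzyme. Values are mean ± SD of triplicates.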

[2] = substrate: CC(C)=CCC/C(C)=C/Cc1c(O)ccc2cc(-c3cc(O)cc(O)c3CC=C(C)C)oc12; test: as §1; how it was run: as §2
[3] = substrate: CC(C)=CCC/C(C)=C\CC/C(C)=C\Cc1c(O)cc(O)cc1-c1cc2ccc(O)cc2o1; test: as §1; how it was run: as §2
[4] = substrate: CC(C)=CCc1c(O)cc(C(=O)[C@H]2[C@@H](c3c(O)ccc(C(=O)/C=C/c4ccc(O)cc4)c3O)C=C(C)C[C@@H]2c2ccc(O)cc2)cc1O; test: as §1; how it was run: as §2
[5] = substrate: CC(C)=CCc1c(O)cc(C(=O)[C@H]2[C@@H](c3c(O)ccc(C(=O)/C=C/c4ccc(O)cc4)c3O)C=C(C)C[C@@H]2c2ccc(O)cc2O)cc1O; test: as §1; how it was run: as §2
[6] = substrate: CC(C)=CCc1c(O)cc(C(=O)[C@H]2[C@@H](c3c(O)ccc(C(=O)/C=C/c4ccc(O)cc4O)c3O)C=C(C)C[C@@H]2c2ccc(O)cc2O)cc1O; test: as §1; how it was run: as §2

B1: Tyrosine-protein phosphatase non-receptor type 1 (Homo sapiens), P18031 (protein)
chain: MEMEKEFEQIDKSGSWAAIYQDIRHEASDFPCRVAKLPKNKNRNRYRDVSPFDHSRIKLHQEDNDYINASLIKMEEAQRSYILTQGPLPNTCGHFWEMVWEQKSRGVVMLNRVMEKGSLKCAQYWPQKEEKEMIFEDTNLKLTLISEDIKSYYTVRQLELENLTTQETREILHFHYTTWPDFGVPESPASFLNFLFKVRESGSLSPEHGPVVVHCSAGIGRSGTFCLADTCLLLMDKRKDPSSVDIKKVLLEMRKFRMGLIQTADQLRFSYLAVIEGAKFIMGDSSVQDQWKELSHEDLEPPPEHIPPPPRPPKRILEPHNGKCREFFPNHQWVKEETQEDKDCPIKEEKGSPLNAAPYGIESMSQDTEVRSRVVGGSLRGAQAASPAKGEPSLPEKDEDHALSYWKPFLVNMCVATVLTAGAYLCYRFLFNSNT
Km [1]: 1250 µM | Vmax [1]: 6.58 µM/min | Km [2]: 2080 µM | Vmax [2]: 5.78 µM/min | Km [3]: 3.17 mM | Vmax [3]: 5.49 µM/min | Km [4]: 1190 µM | Vmax [4]: 6.71 µM/min | Km [5]: 1640 µM | Vmax [5]: 5.95 µM/min | Km [6]: 2810 µM | Vmax [6]: 5.41 µM/min
